The structures appear in SMILES notation. “And” between values parts separate entries of the source, which are not always exact repeats. Identical values can stand only once.

The assay has as its system Candida glabrata growth in glycerol medium, OD600, 48 h. In words: C. glabrata respiratory growth inhibitors tested alone – glycerol medium, OD600, dry powder, set 4, dose response (AID 624014). In outline:
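buffer or medium = CSM-glycerol medium | test system = Candida glabrata yeast cells, whole-organism growth assay | control set = amphotericin B at 10 µM as positive control | measured by = absorbance at 600 nm (OD600) as growth measure | schedule = compound exposure 48 h at 30 °C, static, humidified | doses = compounds delivered into wells by pin transfer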
For orientation: AC50 means the concentration at which the activity in the assay is half-maximal. For the compound `CCOC(=O)N1C(=O)C2(CCCCC2)N(c2ccc(C#N)cc2)C1=S`, the AC50 is 0.0278 µM.
The value for `CCOC(=O)N1C(=O)C2(CCCCC2)N(c2ccc(F)cc2)C1=S` was 0.00616 µM.
For `C/C=C/[C@@H]1[C@H]2C[C@@H](C)CC[C@@H]2C(C)=C[C@H]1C(=O)c1c(O)c(-c2ccc(O)cc2)c[nH]c1=O` the value was 2.45 µM; for `CCOC(=O)N1C(=O)C2(CCCCC2)N(c2cccc(C)c2)C1=S`, 0.0239 µM; for `CCOC(=O)N1C(=O)C2(CCCCC2)N(c2ccccc2)C1=S`, 0.0194 µM.
Turning to `CCOC(=O)N1C(=O)C2(CCCCC2)N(c2ccc(C)cc2)C1=S`, the half-maximal activity concentration (AC50) is 0.0318 µM and 0.0224 µM.
The value for `CCOC(=O)N1C(=O)C2(CCCCC2)N(c2ccc(Cl)cc2)C1=S` was 0.0138 µM.
As for `CC1/C=C/C=C\C=C\C=C\C=C\C=C\C=C\C(O[C@H]2OC(C)C(O)C(N)C2O)CC2OC(O)(CC(O)CC(O)C(O)CCC(O)CC(O)CC(=O)OC(C)C(C)C1O)CC(O)C2C(=O)O` (stereo partly drawn), the AC50 is 0.602 µM.
